According to ChEMBL document CHEMBL4689842, “EUbOPEN Chemogenomics Library wave 1” (2021):

Key:
[1] = system: HEK-293T; assay: Multiplex assay against HEK293T; format: toxicity, cell-based; settings: human;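 on Population Tubulin-Different-Phenotype (%): share of the cells with healthy nuclei that show this phenotype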
Method in brief: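 Four dyes were applied at seeding to live cells: Hoechst33342, BioTracker Green Microtubule Cytoskeleton Dye, MitoTracker Red and Annexin V Alexa Fluor 680. Imaging after compound addition used a CQ1 microscope at 37°C and 5% CO2. CellPathfinder machine-learning gating then sorted cells into Hoechst high-intensity objects or normal cells, normal cells into healthy, pyknosed or fragmented nuclei, and pyknosed cells into mitotic or apoptotic, with tubulin, mitochondrial-mass and membrane-permeability phenotypes given as per cents of healthy-nucleus cells.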

[2] = system: Fibroblast; assay: Incucyte cell viability with human fibroblast; format: toxicity, cell-based; settings: 10 µM, compound concentration 10 uM; further: filed as whole numbers so only -1 and 0 and 1 occur
[3] = 12 h, 1 µM, compound concentration 1 uM, replicate 1
[4] = 12 h, 1 µM, compound concentration 1 uM, replicate 2
[5] = 12 h, 10 µM, compound concentration 10 uM, replicate 1
[6] = 12 h, 10 µM, compound concentration 10 uM, replicate 2
[7] = 24 h, 1 µM, compound concentration 1 uM, replicate 1
[8] = 24 h, 1 µM, compound concentration 1 uM, replicate 2
[9] = 24 h, 10 µM, compound concentration 10 uM, replicate 1
[10] = 24 h, 10 µM, compound concentration 10 uM, replicate 2
[11] = 12 h, replicate number 1, timepoint 12 hours
[12] = 18 h, replicate number 1, timepoint 18 hours
[13] = 24 h, replicate number 1, timepoint 24 hours

## CC[C@@H]1C(=O)N(C)c2cnc(Nc3ccc(C(=O)NC4CCN(C)CC4)cc3OC)nc2N1C1CCCC1 [BI-2536]
[1]; [3]
  Population Apoptotic (%): 15%
  Population Fragmented Nuclei (%): 15%
  Population Healthy Nuclei (%): 61%
  Population Hoechst High Intensity Objects (%): 12%
  Population Membrane Permeable-Phenotype (%): 12%
  Population Mitochondria Different-Phenotype (%): 10%
  Population Mitotic Cells (%): 84%
  Population Normal (%): 87%
  Population Pyknosed Nuclei (%): 22%
  Population Tubulin-Different-Phenotype (%): 14%
  Total Cell Count: 578
[1]; [4]
  Population Apoptotic (%): 12%
  Population Fragmented Nuclei (%): 3%
  Population Healthy Nuclei (%): 82%
  Population Hoechst High Intensity Objects (%): 2%
  Population Membrane Permeable-Phenotype (%): 7%
  Population Mitochondria Different-Phenotype (%): 28%
  Population Mitotic Cells (%): 87%
  Population Normal (%): 97%
  Population Pyknosed Nuclei (%): 13%
  Population Tubulin-Different-Phenotype (%): 41%
  Total Cell Count: 1166
[1]; [5]
  Population Apoptotic (%): 32%
  Population Fragmented Nuclei (%): 17%
  Population Healthy Nuclei (%): 59%
  Population Hoechst High Intensity Objects (%): 11%
  Population Membrane Permeable-Phenotype (%): 17%
  Population Mitochondria Different-Phenotype (%): 40%
  Population Mitotic Cells (%): 67%
  Population Normal (%): 88%
  Population Pyknosed Nuclei (%): 23%
  Population Tubulin-Different-Phenotype (%): 90%
  Total Cell Count: 497
[1]; [6]
  Population Apoptotic (%): 12%
  Population Fragmented Nuclei (%): 4%
  Population Healthy Nuclei (%): 81%
  Population Hoechst High Intensity Objects (%): 3%
  Population Membrane Permeable-Phenotype (%): 24%
  Population Mitochondria Different-Phenotype (%): 43%
  Population Mitotic Cells (%): 87%
  Population Normal (%): 96%
  Population Pyknosed Nuclei (%): 13%
  Population Tubulin-Different-Phenotype (%): 98%
  Total Cell Count: 911
[1]; [7]
  Population Apoptotic (%): 14%
  Population Fragmented Nuclei (%): 14%
  Population Healthy Nuclei (%): 62%
  Population Hoechst High Intensity Objects (%): 12%
  Population Membrane Permeable-Phenotype (%): 5%
  Population Mitochondria Different-Phenotype (%): 12%
  Population Mitotic Cells (%): 85%
  Population Normal (%): 87%
  Population Pyknosed Nuclei (%): 23%
  Population Tubulin-Different-Phenotype (%): 19%
  Total Cell Count: 553
[1]; [8]
  Population Apoptotic (%): 6%
  Population Fragmented Nuclei (%): 2%
  Population Healthy Nuclei (%): 66%
  Population Hoechst High Intensity Objects (%): 4%
  Population Membrane Permeable-Phenotype (%): 2%
  Population Mitochondria Different-Phenotype (%): 22%
  Population Mitotic Cells (%): 93%
  Population Normal (%): 95%
  Population Pyknosed Nuclei (%): 31%
  Population Tubulin-Different-Phenotype (%): 48%
  Total Cell Count: 1114
[1]; [9]
  Population Apoptotic (%): 39%
  Population Fragmented Nuclei (%): 17%
  Population Healthy Nuclei (%): 57%
  Population Hoechst High Intensity Objects (%): 12%
  Population Membrane Permeable-Phenotype (%): 7%
  Population Mitochondria Different-Phenotype (%): 80%
  Population Mitotic Cells (%): 60%
  Population Normal (%): 87%
  Population Pyknosed Nuclei (%): 25%
  Population Tubulin-Different-Phenotype (%): 93%
  Total Cell Count: 510
[1]; [10]
  Population Apoptotic (%): 11%
  Population Fragmented Nuclei (%): 11%
  Population Healthy Nuclei (%): 62%
  Population Hoechst High Intensity Objects (%): 3%
  Population Membrane Permeable-Phenotype (%): 8%
  Population Mitochondria Different-Phenotype (%): 59%
  Population Mitotic Cells (%): 88%
  Population Normal (%): 96%
  Population Pyknosed Nuclei (%): 26%
  Population Tubulin-Different-Phenotype (%): 97%
  Total Cell Count: 1005
[2]; 0 h, replicate number 1, timepoint 0 hours
  Growth Rate: 0
[2]; [11]
  Growth Rate: 1
[2]; [12]
  Growth Rate: 0
[2]; 18 h, replicate number 2, timepoint 18 hours
  Growth Rate: 1
[2]; [13]
  Growth Rate: 0

## CCOc1ccn(-c2ccc(F)cc2)c(=O)c1C(=O)Nc1ccc(Oc2ccnc(N)c2Cl)c(F)c1 [BMS-777607]
[1]; [3]
  Population Apoptotic (%): 25%
  Population Fragmented Nuclei (%): 14%
  Population Healthy Nuclei (%): 67%
  Population Hoechst High Intensity Objects (%): 10%
  Population Membrane Permeable-Phenotype (%): 6%
  Population Mitochondria Different-Phenotype (%): 10%
  Population Mitotic Cells (%): 75%
  Population Normal (%): 89%
  Population Pyknosed Nuclei (%): 17%
  Population Tubulin-Different-Phenotype (%): 22%
  Total Cell Count: 624
[1]; [4]
  Population Apoptotic (%): 5%
  Population Fragmented Nuclei (%): 5%
  Population Healthy Nuclei (%): 89%
  Population Hoechst High Intensity Objects (%): 2%
  Population Mitochondria Different-Phenotype (%): 16%
  Population Mitotic Cells (%): 95%
  Population Normal (%): 97%
  Population Pyknosed Nuclei (%): 5%
  Population Tubulin-Different-Phenotype (%): 48%
  Total Cell Count: 1393
[1]; [5]
  Population Apoptotic (%): 23%
  Population Fragmented Nuclei (%): 25%
  Population Healthy Nuclei (%): 50%
  Population Hoechst High Intensity Objects (%): 15%
  Population Membrane Permeable-Phenotype (%): 4%
  Population Mitochondria Different-Phenotype (%): 3%
  Population Mitotic Cells (%): 76%
  Population Normal (%): 84%
  Population Pyknosed Nuclei (%): 25%
  Population Tubulin-Different-Phenotype (%): 3%
  Total Cell Count: 432
[1]; [6]
  Population Apoptotic (%): 15%
  Population Fragmented Nuclei (%): 9%
  Population Healthy Nuclei (%): 86%
  Population Hoechst High Intensity Objects (%): 2%
  Population Membrane Permeable-Phenotype (%): 2%
  Population Mitochondria Different-Phenotype (%): 7%
  Population Mitotic Cells (%): 84%
  Population Normal (%): 97%
  Population Pyknosed Nuclei (%): 4%
  Population Tubulin-Different-Phenotype (%): 5%
  Total Cell Count: 1444
[1]; [7]
  Population Apoptotic (%): 17%
  Population Fragmented Nuclei (%): 11%
  Population Healthy Nuclei (%): 76%
  Population Hoechst High Intensity Objects (%): 10%
  Population Membrane Permeable-Phenotype (%): 10%
  Population Mitochondria Different-Phenotype (%): 12%
  Population Mitotic Cells (%): 82%
  Population Normal (%): 89%
  Population Pyknosed Nuclei (%): 12%
  Population Tubulin-Different-Phenotype (%): 40%
  Total Cell Count: 625
[1]; [8]
  Population Apoptotic (%): 9%
  Population Fragmented Nuclei (%): 10%
  Population Healthy Nuclei (%): 84%
  Population Hoechst High Intensity Objects (%): 6%
  Population Membrane Permeable-Phenotype (%): 12%
  Population Mitochondria Different-Phenotype (%): 4%
  Population Mitotic Cells (%): 90%
  Population Normal (%): 93%
  Population Pyknosed Nuclei (%): 4%
  Population Tubulin-Different-Phenotype (%): 70%
  Total Cell Count: 1553
[1]; [9]
  Population Apoptotic (%): 25%
  Population Fragmented Nuclei (%): 18%
  Population Healthy Nuclei (%): 69%
  Population Hoechst High Intensity Objects (%): 13%
  Population Membrane Permeable-Phenotype (%): 6%
  Population Mitochondria Different-Phenotype (%): 3%
  Population Mitotic Cells (%): 74%
  Population Normal (%): 86%
  Population Pyknosed Nuclei (%): 12%
  Population Tubulin-Different-Phenotype (%): 5%
  Total Cell Count: 433
[1]; [10]
  Population Apoptotic (%): 8%
  Population Fragmented Nuclei (%): 27%
  Population Hoechst High Intensity Objects (%): 2%
  Population Membrane Permeable-Phenotype (%): 5%
  Population Mitochondria Different-Phenotype (%): 1%
  Population Mitotic Cells (%): 91%
  Population Normal (%): 97%
  Population Pyknosed Nuclei (%): 2%
  Total Cell Count: 2353
[2]; 6 h, replicate number 1, timepoint 6 hours
  Growth Rate: 0
[2]; [11]
  Growth Rate: 0
[2]; [12]
  Growth Rate: 0
[2]; [13]
  Growth Rate: 0
